# Shown are actives, neighbours in structure and some others; about 4.5% of the full set was active somewhere.
# AHR act: AHR activators, primary screen, cell-based, luminescence, luciferase reporter, human. Aryl hydrocarbon receptor (Homo sapiens), P35869. AHR-responsive luciferase reporter cells. activation, % at 5 µM. actives 2.5% (n = 320,000). AID 2796, 2010; in the data active means activation above about 47%;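 further: 0% = vehicle wells and 100% = reference agonist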
# STAT1 activator: STAT1 signaling activators, primary screen, cell-based, HTS, luciferase reporter. actives 2.6% (n = 200,000). NIH 3T3 STAT1-luciferase reporter, IFN-gamma, luminescence; 100% = IFN-gamma alone, no compound. AID 932, 2007. activation (% of control), % at 5.5 µM;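 active means activation above the screen-wide mean activation plus 3 SD, cut at about 130% in these data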;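 further: raw ratio to IFN-gamma control signal so 100% means no change and 0% no light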
# MDM2 E3 inh: MDM2-luciferase reporter signal enhancers, primary screen, MDM2 E3 ligase inhibitor project, cell-based, luminescence, 1536-well; signal enhancement, % at 5 µM; actives 0.11% (n = 210,000); E3 ubiquitin-protein ligase Mdm2 (Homo sapiens), Q00987; cell-based MDM2 ubiquitination luciferase reporter, 2 h; 0 = plate control, 100 = twice control, blank-subtracted;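 active means signal enhancement of 30% or more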;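 further: luminescence tracks abundance of the self-degrading MDM2-luciferase fusion protein; higher signal means inhibition of MDM2 E3 ligase activity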
#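 Test system: mammalian cells stably expressing self-ubiquitinating, self-degrading MDM2 E3–luciferase fusion; Amount: 2000 cells in each well; Medium: DMEM; Schedule: 4 h settle plus 2 h compound, 37 °C; Technique: SteadyLite luciferase luminescence after 15 min room-temperature reagent incubation; Benchmarks: plate control and blank wells.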
# NF-kB neuron act: activators of NF-kB expression in neurons, primary screen, cell-based, HTS. human neuronal cells, NF-kB reporter expression; stronger effect = higher value. fold change at 12.5 µM. actives 1.6% (n = 190,000). AID 1239, 2008; in the data active means fold change above about 3.3
# APP 5'UTR act: activators of APP 5'UTR luciferase reporter, primary screen, SH-SY5Y cells | activation, % at 2 µM | SH-SY5Y APP 5'UTR luciferase reporter, luminescence; zero percent = DMSO vehicle wells | actives 1% (n = 190,000);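 active means activation above a set limit, based on mean plus 3 SD of controls, cut at about 140% in these data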
# PERK inh: block of dimerizer-induced PERK translation repression, primary screen, PERK inhibitor project, CHO PERK-DD cells, SEAP luminescence, HTS | Eukaryotic translation initiation factor 2-alpha kinase 3 (Homo sapiens), Q9NZJ5 | CHO PERK-DD fusion, SEAP luminescence translation reporter | inhibition, % at 5.6 µM | actives 0.17% (n = 220,000) | AID 1416, 2008;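 active means inhibition above the mean inhibition of all tested compounds plus 3 SD, set separately per screening campaign, cut at about 2.9% in these data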;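 further: PERK kinase domain activated by AP20187 dimerizer at 100 nM; 0% = DMSO with dimerizer and 100% = rapamycin at 8.4 µM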
# Active calls of the source: *; nt = not tested or not shown.
SMILES,AHR act,STAT1 activator,MDM2 E3 inh,NF-kB neuron act,APP 5'UTR act,PERK inh
COc1ccc(/C=C/C(=O)c2ccncc2)c2ccccc12,52.7*,100.5,3.6,1.05,-11.1,0.5
Cc1ccc(C)c(S(=O)(=O)Nc2nc3ccc(S(N)(=O)=O)cc3s2)c1,1.2,102.5,-4.5,0.99,-3.0,0.8
CC(=O)c1sc(N/N=C\c2ccccc2O)nc1C,10.0,101.0,-9.3,5.88*,130.7,0.3
Cc1ccc(-c2nnc(-c3cccs3)o2)cc1,-1.1,127.1,-43.0,5.48*,140.5*,-0.2
CN1CCN(/N=C/c2ccc(OCc3ccccc3)cc2)CC1,3.3,nt,-16.9,nt,nt,1.3
Nc1nc(CSc2n[nH]c(-c3ccccc3)n2)nc(Nc2ccccc2)n1,3.8,95.9,-0.7,0.62,5.8,-0.3
COc1ccccc1NC(=O)CCSc1nc(C)cc(C)n1,1.6,103.8,-9.2,1.14,18.3,0.0
CC(/C=N/NC(=O)c1cccs1)=C\c1ccccc1,-0.5,134.2*,-33.7,8.51*,188.4*,0.5
NS(=O)(=O)c1ccc(-c2ccc(/C=C3\C(=O)Nc4ccccc43)o2)cc1,74.1*,nt,nt,nt,nt,nt
O=C(NCc1ccco1)C(c1ccccc1)N(Cc1ccccc1)C(=O)Cn1nnc2ccccc21 (stereo unspecified),13.7,91.7,nt,1.05,-6.0,-0.9
O=C(Nc1ccc2c(c1)CCC2)c1cnc(Cl)c(Cl)c1,24.4,134.9*,-25.8,3.82*,149.0*,0.8
O=c1c(-c2nc3ccccc3s2)cccn1Cc1ccc(Cl)c(Cl)c1,2.1,99.4,12.3,3.48*,10.7,1.4
COc1ccc(OCC(=O)Nc2ccccc2O)cc1,6.3,88.3,-3.1,5.46*,64.6,0.1
